This passage reports EC50, Activity and IC50 results from ChEMBL document CHEMBL2321674, “Design, synthesis and biological evaluation of sulfur-containing 1,1-bisphosphonic acids as antiparasitic agents” (Eur J Med Chem, 2013).

The subject of series [1] is Trypanosoma cruzi. As to the kind of experiment: Antiparasitic activity against Trypanosoma cruzi amastigotes infected in gamma-irradiated vero cells assessed as growth inhibition measured after 3 days by fluorescence assay. The series is classed as functional. To be noted: light or radiation study, 72 h, read-out: ED50 (the source's name).
Series [2] has as its system Vero. The series is described as follows: Cytotoxicity against african green monkey Vero cells assessed as cell viability at 25 uM. The series is classed as cell-based. To be noted: chlorocebus sabaeus.
The target in series [3] is T1, Farnesyl diphosphate synthase (Toxoplasma gondii, UniProt Q197X6).
T1 sequence (Q197X6 whole entry): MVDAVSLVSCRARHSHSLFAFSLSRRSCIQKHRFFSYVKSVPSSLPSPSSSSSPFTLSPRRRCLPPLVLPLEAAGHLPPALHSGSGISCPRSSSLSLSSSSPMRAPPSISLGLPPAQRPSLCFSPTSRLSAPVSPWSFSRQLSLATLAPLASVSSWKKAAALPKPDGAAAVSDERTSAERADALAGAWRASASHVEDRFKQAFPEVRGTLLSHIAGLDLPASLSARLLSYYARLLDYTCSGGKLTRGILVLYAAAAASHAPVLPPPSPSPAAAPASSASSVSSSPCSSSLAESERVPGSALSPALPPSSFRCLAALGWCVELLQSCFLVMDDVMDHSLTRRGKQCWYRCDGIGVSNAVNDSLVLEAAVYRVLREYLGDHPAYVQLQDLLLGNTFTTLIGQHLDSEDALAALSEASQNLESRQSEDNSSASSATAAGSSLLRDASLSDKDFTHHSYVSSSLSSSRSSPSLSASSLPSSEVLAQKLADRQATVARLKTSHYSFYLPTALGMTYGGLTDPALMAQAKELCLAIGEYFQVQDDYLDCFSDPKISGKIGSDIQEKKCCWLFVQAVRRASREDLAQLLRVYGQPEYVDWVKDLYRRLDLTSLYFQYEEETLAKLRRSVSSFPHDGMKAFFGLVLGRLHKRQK
The series is described as follows: Inhibition of Toxoplasma gondii farnesyl diphosphate synthase assessed as incorporation of [4-14C]IPP measured at 37 degC.

Series [4] addresses T2, Farnesyl diphosphate synthase (Trypanosoma cruzi, UniProt Q8WS26).
T2 sequence (Q8WS26 whole entry): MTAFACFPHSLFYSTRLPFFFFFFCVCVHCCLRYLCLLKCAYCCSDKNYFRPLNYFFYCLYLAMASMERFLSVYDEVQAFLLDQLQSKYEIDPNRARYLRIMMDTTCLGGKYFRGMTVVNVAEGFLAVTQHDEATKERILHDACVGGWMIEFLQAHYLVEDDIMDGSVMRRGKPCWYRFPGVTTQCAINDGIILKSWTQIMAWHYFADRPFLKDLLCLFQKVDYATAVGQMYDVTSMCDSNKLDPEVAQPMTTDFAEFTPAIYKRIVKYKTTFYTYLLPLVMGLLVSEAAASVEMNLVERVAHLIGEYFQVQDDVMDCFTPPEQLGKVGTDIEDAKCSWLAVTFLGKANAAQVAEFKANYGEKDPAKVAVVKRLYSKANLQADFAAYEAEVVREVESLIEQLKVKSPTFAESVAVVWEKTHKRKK
As to the kind of experiment: Inhibition of Trypanosoma cruzi farnesyl diphosphate synthase assessed as incorporation of [4-14C]IPP measured at 37 degC.

The nature of series [5]: Cytotoxicity against hTerT cells assessed as growth inhibition measured at > 200 uM after 3 to 4 days by Alamar Blue assay. The following applies: human. The series is classed as cell-based. The essentials: (§1)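 Non-irradiated confluent hTERT cells in phenol-red-free high-glucose DMEM with 10% Cosmic Calf Serum, washed, serial drug dilutions in quadruplicate, 35 °C, 7% CO2 for 3–4 days. AlamarBlue at 10% of culture volume, 6 h at 35 °C, absorbance at 570 and 600 nm. Percent growth inhibition = 100 minus percent reduction difference versus untreated control; DMSO as toxicity control.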
In general terms: The colour change of resazurin is a common sign of viable cells or microbes.

Series [6] deals with Toxoplasma gondii. As to the kind of experiment: Antiparasitic activity against Toxoplasma gondii tachyzoite expressing red fluorescence protein assessed as growth inhibition by fluorescence plate reader. The series is classed as functional. The following applies: read-out: ED50 (the source's name). The essentials: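 T. gondii tachyzoites expressing red fluorescent protein, filtered (3 μm) and needle-passed, inoculated at 10^4/well onto confluent hTerT monolayers in DMEM-HG with 1% FBS, 2 mM glutamine, 1 mM pyruvate, serial drug dilutions; 37 °C, 5% CO2, fluorescence read daily from bottom (ex 510/em 540 nm).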

Series [7] is described as follows: Cytotoxicity against hTerT cells assessed as growth inhibition measured at >= 500 uM after 3 to 4 days by Alamar Blue assay. The series is classed as cell-based. The following applies: human. The essentials:
as §1

Series [8] can be described thus: Cytotoxicity against hTerT cells assessed as growth inhibition measured at > 1000 uM after 3 to 4 days by Alamar Blue assay. The format is cell-based. To be noted: human. The essentials:
as §1

A word on the IC50: it is the concentration that inhibits the measured activity by half.

SMILES strings stand for the structures.

As to `CCCCCCCSCC(P(=O)(O)O)P(=O)(O)O`, the EC50 is > 20 µM in series [1] and 0.97 µM in series [6]. The Activity entry in series [2] and in series [5] was “Non-toxic” in each case. The 50% inhibitory concentration (IC50) is 0.069 µM in series [3] and > 10 µM in series [4].

Consider `CCCCCS(=O)(=O)CC(P(=O)(O)O)P(=O)(O)O`, for which the figures for the EC50 in series [1] and in series [6] were > 20 µM and > 10 µM, respectively. Moreover, in series [2], the Activity result is “Non-toxic”. In addition, the concentration for half-maximal inhibition (IC50) in series [3] and in series [4] was > 10 µM in each case.

Turning to `CCCCCCCCCSCC(P(=O)(O)O)P(=O)(O)O`, the Activity entry in series [7] and in series [2] was “Non-toxic” in each case. Also, the EC50 stood at 12.8 µM in series [1] and 1.2 µM in series [6]. For the same compound, the 50% inhibitory concentration (IC50) in series [3] came to 0.025 µM; in series [4] it was 1.7 µM.

Consider `O=C(Cn1ccnc1[N+](=O)[O-])NCc1ccccc1` [BENZNIDAZOLE], for which the EC50 in series [1] came to 1.7 µM.

On to `CCCCCSCC(P(=O)(O)O)P(=O)(O)O`, for which the EC50 in series [1] is > 20 µM; in series [6] it was > 10 µM. Besides, the Activity entry in series [2] is reported as “Non-toxic”. The half-inhibitory concentration (IC50) in series [3] is 0.11 µM; in series [4], > 10 µM.

As for `CCCCCCCCC[S+]([O-])CC(P(=O)(O)O)P(=O)(O)O` (stereo not drawn), the EC50 in series [1] was 19.4 µM; in series [6], 1.4 µM. The Activity result in series [2] and in series [8] was “Non-toxic” throughout. Also, the values for the concentration for half-maximal inhibition (IC50) in series [3] and in series [4] were 0.056 µM and > 10 µM, respectively.

Consider `CCCCCCCNCC(O)(P(=O)(O)O)P(=O)(O)O`, for which the EC50 in series [1] was > 20 µM; in series [6], > 10 µM. In addition, the Activity result in series [2] is reported as “Non-toxic”. Besides, the IC50 is > 1 µM in series [3] and > 10 µM in series [4].

Consider `CCCCCCC[S+]([O-])CC(P(=O)(O)O)P(=O)(O)O` (stereo not drawn), for which the EC50 was > 20 µM in series [1] and 5 µM in series [6]. For the same compound, the Activity result in series [2] is reported as “Non-toxic”. The figures for the 50% inhibitory concentration (IC50) in series [3] and in series [4] were 0.009 µM and > 10 µM, respectively.

For `CCCCCCCCSCC(P(=O)(O)O)P(=O)(O)O`, the EC50 in series [1] stood at 15.8 µM; in series [6], 2.6 µM. For the same compound, the Activity entry in series [2] and in series [8] was “Non-toxic” throughout. The IC50 in series [3] turned out to be 0.024 µM; in series [4] it was 6.39 µM.

Consider `CCCCCCSCC(P(=O)(O)O)P(=O)(O)O`, for which the EC50 was > 20 µM in series [1] and 6.5 µM in series [6]. Also, the Activity entry in series [2] was “Non-toxic”. The figures for the IC50 in series [3] and in series [4] were 0.307 µM and > 10 µM, respectively.

Regarding `CCCC[S+]([O-])CC(P(=O)(O)O)P(=O)(O)O` (stereo not drawn), the results for the EC50 in series [1] and in series [6] were > 20 µM and > 10 µM, respectively. For the same compound, the Activity entry in series [2] is reported as “Non-toxic”. Moreover, the 50% inhibitory concentration (IC50) in series [3] and in series [4] was > 10 µM throughout.

For the compound `O=P(O)(O)C(O)(Cc1cccnc1)P(=O)(O)O` [RISEDRONIC ACID], the figures for the EC50 in series [1] and in series [6] were 55 µM and 2.4 µM, respectively.

As for `CCCCC[S+]([O-])CC(P(=O)(O)O)P(=O)(O)O` (stereo not drawn), the EC50 was > 20 µM in series [1] and > 10 µM in series [6]. Further, the Activity result in series [2] was “Non-toxic”. Moreover, the IC50 in series [3] and in series [4] was > 10 µM each time.

Consider `CCCCCCCCCC[S+]([O-])CC(P(=O)(O)O)P(=O)(O)O` (stereo not drawn), for which the EC50 in series [1] is > 20 µM; in series [6], 7.6 µM. Also, in series [2], the Activity result is “Non-toxic”. Also, the half-inhibitory concentration (IC50) in series [3] and in series [4] was > 10 µM in each case.

`CCCCCC[S+]([O-])CC(P(=O)(O)O)P(=O)(O)O` (stereo not drawn): the EC50 in series [1] is > 20 µM; in series [6], > 10 µM. In series [2], the Activity entry is “Non-toxic”. The half-inhibitory concentration (IC50) in series [3] and in series [4] was > 10 µM each time.

As for `CCCCCC(C)NCC(P(=O)(O)O)P(=O)(O)O` (stereo not drawn), the EC50 in series [1] is > 20 µM; in series [6] it was 11.4 µM. The Activity result in series [2] is recorded as “Non-toxic”. The values for the IC50 in series [3] and in series [4] were < 1 µM and > 10 µM, respectively.

For `CCCCCCCC[S+](C)CC(P(=O)(O)O)P(=O)(O)O.F[B-](F)(F)F` (stereo not drawn), the EC50 is > 20 µM in series [1] and 7 µM in series [6]. The Activity entry in series [2] was “Non-toxic”. Also, the 50% inhibitory concentration (IC50) in series [3] is 0.013 µM; in series [4], 0.04 µM.

Turning to `CCCSCC(P(=O)(O)O)P(=O)(O)O`, the EC50 in series [1] is > 20 µM; in series [6], > 10 µM. Besides, the Activity result in series [2] is listed as “Non-toxic”. Moreover, the half-maximal inhibitory concentration (IC50) in series [3] is 0.066 µM; in series [4], 0.925 µM.

For the compound `CCCCSCC(P(=O)(O)O)P(=O)(O)O`, the EC50 in series [1] was > 20 µM; in series [6], > 10 µM. The Activity result in series [2] is “Non-toxic”. Also, the IC50 in series [3] is 0.048 µM; in series [4] it was 0.789 µM.

On to `CCCCCCCC[S+]([O-])CC(P(=O)(O)O)P(=O)(O)O` (stereo not drawn), for which the results for the EC50 in series [1] and in series [6] were > 20 µM and 3 µM, respectively. The Activity entry in series [2] was “Non-toxic”. The figures for the IC50 in series [3] and in series [4] were 0.016 µM and > 10 µM, respectively.

On to `CCSCC(P(=O)(O)O)P(=O)(O)O`, for which the EC50 was > 20 µM in series [1] and > 10 µM in series [6]. In addition, the Activity entry in series [2] was “Non-toxic”. For the same compound, the 50% inhibitory concentration (IC50) in series [3] is 1.83 µM; in series [4], 0.627 µM.

For `CCCCCCCCCCSCC(P(=O)(O)O)P(=O)(O)O`, the EC50 was > 20 µM in series [1] and 1.8 µM in series [6]. For the same compound, the Activity entry in series [2] and in series [5] was “Non-toxic” in each case. In addition, the concentration for half-maximal inhibition (IC50) was found to be 0.021 µM in series [3] and 0.097 µM in series [4].
